Several values for one entry are separate records, joined by “and”; a condition that tells them apart may be missing. Equal entries are not always repeated. Activity calls are given as the source filed them. The rule behind the calls is not given here.

Test [1] has as its system LNCaP. Kind of test: Antiproliferative activity against human LNCAP cells after 48 hrs by MTT assay. Type of test: functional, cell-based. Summed up:
(§1)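 LNCaP cells were grown in RPMI 1640 with 10% heat-inactivated FBS, penicillin/streptomycin, HEPES, 1 mM pyruvate and 2.5 g/L glucose. PC3 cells were grown in RPMI 1640 with 10% FBS and penicillin/streptomycin, at 37 °C in 5% CO₂. Cells were seeded at 4 × 10⁴ per well and left to adhere overnight. Compounds were diluted 1:1000 from DMSO stocks, with a 0.1% DMSO vehicle, and incubated 24–96 h without medium change. MTT was added for 4 h, the formazan dissolved in DMSO, and A570 read. Runs were in quadruplicate; ED50 was taken from dose-effect curves against vehicle.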
In general terms: Formazan colour is commonly taken as a measure of viable cells.

Test [2] concerns PC-3. Nature of the test: Antiproliferative activity against human PC3 cells at 10 to 25 uM after 24 hrs by MTT assay. Type of test: functional. Summed up: (§2)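 Percent growth was scored against vehicle-treated control (0.1% DMSO, 1:1000 dilution of DMSO stock) using the MTT assay. LNCaP cells were in supplemented RPMI 1640 with HEPES, pyruvate and glucose; PC3 cells were in RPMI 1640 with 10% FBS. Cells were seeded at 4 × 10⁴ per well and exposed 24, 48, 72 or 96 h. MTT was added for 4 h, the formazan dissolved in DMSO, and A570 read; n = 4.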

The test system of test [3] is PC-3. Kind of test: Antiproliferative activity against human PC3 cells after 72 hrs by MTT assay. Type of test: functional, cell-based. To be noted: PC-3, 72 h. A digest of the protocol:
as §1

For test [4], the target named is T1, Histone deacetylase (Homo sapiens) (UniProt Q13547+O15379+Q9UBN7+Q92769+Q9UQL6+Q8WUI4+Q9BY41+Q96DB2+P56524+Q9UKV0+Q969S8). Nature of the test: Inhibition of HDAC in human LNCAP cells at 10 uM after 10 mins by fluorometric assay. Type of test: cell-based. A digest of the protocol: (§3)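 LNCaP or PC3 cells were seeded at 3 × 10⁵ per dish, left overnight, then treated in medium for 1 h (and 24 h). Cells were PBS-washed and lysed, and nuclear protein was extracted with the NE-PER kit. Extracts received assay buffer only plus Fluor de Lys substrate, 10 min at 25–37 °C, then developer. Fluorescence was read at ex 360/em 460 nm relative to DMSO-treated control, in triplicate.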

The subject of test [5] is PC-3. Nature of the test: Antiproliferative activity against human PC3 cells after 96 hrs by MTT assay. It is filed as functional, cell-based. The settings on record: PC-3, 96 h. A digest of the protocol: as §1
Test [6] deals with PC-3. Kind of test: Antiproliferative activity against human PC3 cells after 48 hrs by MTT assay. To be noted: PC-3, 48 h. Type of test: functional, cell-based. Summed up: as §1
Test [7] has as its system LNCaP. Nature of the test: Antiproliferative activity against human LNCAP cells after 24 hrs by MTT assay. Type of test: functional, cell-based. A digest of the protocol:
as §1

Test [8] in a line: Displacement of [3H]DTG from sigma 2 receptor in guinea pig brain membrane after 120 mins by liquid scintillation counting. Type of test: cell membranes, Cavia porcellus. A digest of the protocol: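 Guinea pig membranes were incubated 120 min at room temperature with 3 nM [³H]DTG and (+)-SKF10,047 to mask σ1 sites, in 50 mM Tris-HCl pH 8.0. DTG defined nonspecific binding. Samples were filtered on PEI-presoaked glass-fibre filters, washed and counted by liquid scintillation; Ki was calculated.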

Test [9] deals with LNCaP. Nature of the test: Antiproliferative activity against human LNCAP cells at 10 uM after 96 hrs by MTT assay. Type of test: functional, cell-based. A digest of the protocol:
as §2

The target of test [10] is Sigma non-opioid intracellular receptor 1 (Cavia porcellus, UniProt Q60492). Kind of test: Displacement of [3H]-(+)-pentazocine from sigma 1 receptor in guinea pig brain membrane after 150 mins by liquid scintillation counting. It is filed as cell membranes. Summed up:
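Guinea pig membranes were incubated to equilibrium, 150 min at 37 °C, with 3 nM [³H]-(+)-pentazocine (45 Ci/mmol) and increasing levels of displacer in 50 mM Tris-HCl pH 7.4. Haloperidol defined nonspecific binding. Samples were filtered on PEI-presoaked glass-fibre filters, washed with ice-cold buffer and counted by liquid scintillation; Ki was calculated.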
In general terms: Displacement assays read how much labelled ligand stays bound in the presence of the test substance.

The subject of test [11] is LNCaP. Kind of test: Antiproliferative activity against human LNCAP cells at 10 to 25 uM after 24 hrs by MTT assay. It is filed as functional. A digest of the protocol: as §2
In test [12] the test system is PC-3. Nature of the test: Antiproliferative activity against human PC3 cells after 24 hrs by MTT assay. It is filed as functional, cell-based. To be noted: PC-3, 24 h. Summed up: as §1
In test [13] the target is D(3) dopamine receptor (Rattus norvegicus, UniProt P19020). Nature of the test: Displacement radioligand form dopamine D3 receptor in rat olfactory tubercle by liquid scintillation counting. Type of test: tissue-based.
The target of test [14] is T1, Histone deacetylase (Homo sapiens). Nature of the test: Inhibition of HDAC in human PC3 cells at 10 uM after 10 mins by fluorometric assay. Type of test: cell-based. To be noted: PC-3. Summed up: as §3
Test [15] deals with D(2) dopamine receptor (Rattus norvegicus, UniProt P61169). Kind of test: Displacement radioligand form dopamine D2 receptor in rat striatum by liquid scintillation counting. It is filed as tissue-based.
Test [16] addresses T1, Histone deacetylase (Homo sapiens). Kind of test: Inhibition of HDAC in human HeLa cells at 10 uM after 10 mins by fluorometric assay. Type of test: cell-based. Summed up:
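The HDAC fluorescent activity kit was used with supplied HeLa extract. Test agent was added in assay buffer, with trichostatin A (1 µM listed) as full-inhibition control. The reaction was started with acetyl-lysine Fluor de Lys substrate at 25–37 °C and stopped after 10 min with developer, then held 10–15 min at room temperature. Fluorescence was read at ex 360/em 460 nm. Percent inhibition was taken against the uninhibited reaction, in triplicate.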

Test [17] relates to LNCaP. Kind of test: Antiproliferative activity against human LNCAP cells after 96 hrs by MTT assay. It is filed as functional, cell-based. A digest of the protocol: as §1
The subject of test [18] is PC-3. Nature of the test: Antiproliferative activity against human PC3 cells at 10 uM after 96 hrs by MTT assay. Type of test: functional, cell-based. A digest of the protocol: as §2
Test [19] has as its system LNCaP. Kind of test: Antiproliferative activity against human LNCAP cells after 72 hrs by MTT assay. It is filed as functional, cell-based. A digest of the protocol:
as §1

Test [20] deals with T1, Histone deacetylase (Homo sapiens). The settings on record: HeLa, 1.5 mM.

Chain of D(3) dopamine receptor (P19020 whole entry): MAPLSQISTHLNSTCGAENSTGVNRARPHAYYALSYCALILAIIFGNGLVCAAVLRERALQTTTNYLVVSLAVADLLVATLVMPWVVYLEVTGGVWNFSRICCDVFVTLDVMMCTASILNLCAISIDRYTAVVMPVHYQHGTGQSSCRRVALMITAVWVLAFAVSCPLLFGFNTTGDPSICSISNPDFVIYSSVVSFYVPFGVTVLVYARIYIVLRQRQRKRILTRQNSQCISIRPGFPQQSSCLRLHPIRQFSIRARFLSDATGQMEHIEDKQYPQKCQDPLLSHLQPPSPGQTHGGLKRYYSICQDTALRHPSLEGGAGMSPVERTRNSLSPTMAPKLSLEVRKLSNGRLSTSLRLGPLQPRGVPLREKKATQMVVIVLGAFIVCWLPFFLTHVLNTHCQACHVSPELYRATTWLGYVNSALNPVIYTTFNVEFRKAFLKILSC
Chain of Sigma non-opioid intracellular receptor 1 (Q60492 whole entry): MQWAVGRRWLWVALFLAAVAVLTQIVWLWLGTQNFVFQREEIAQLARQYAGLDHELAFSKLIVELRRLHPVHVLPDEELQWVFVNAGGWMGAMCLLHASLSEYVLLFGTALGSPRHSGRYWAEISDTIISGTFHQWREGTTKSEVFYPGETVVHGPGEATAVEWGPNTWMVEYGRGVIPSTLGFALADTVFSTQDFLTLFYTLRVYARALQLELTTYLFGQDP
Chain of D(2) dopamine receptor (P61169 whole entry): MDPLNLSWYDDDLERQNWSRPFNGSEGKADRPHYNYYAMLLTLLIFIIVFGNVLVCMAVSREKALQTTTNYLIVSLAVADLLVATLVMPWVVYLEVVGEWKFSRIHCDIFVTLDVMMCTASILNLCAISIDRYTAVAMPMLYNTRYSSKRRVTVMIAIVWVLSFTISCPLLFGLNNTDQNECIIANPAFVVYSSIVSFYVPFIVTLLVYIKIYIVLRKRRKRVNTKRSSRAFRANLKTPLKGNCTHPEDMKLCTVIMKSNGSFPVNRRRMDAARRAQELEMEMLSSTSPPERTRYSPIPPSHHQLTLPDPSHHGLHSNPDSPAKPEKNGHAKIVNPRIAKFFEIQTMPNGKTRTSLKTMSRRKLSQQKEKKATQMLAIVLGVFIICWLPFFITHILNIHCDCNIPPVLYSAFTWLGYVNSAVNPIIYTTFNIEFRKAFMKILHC

In general, IC50 refers to the midpoint of a concentration-inhibition curve. High values mean a need for much substance, low ones inhibition by little substance. The term inhibition denotes the share of the control response that was lost under treatment. A word on the Ki: it is a measure of affinity in units of concentration, obtained from inhibition or displacement. `O=C(CCCc1ccccc1)OC(CCCN1CCC(O)(c2ccc(Cl)cc2)CC1)c1ccc(F)cc1` (racemic): the IC50 in test [1] turned out to be 8.83 µM; in [3], 7.8 µM; in test [5], 6.78 µM; in test [6], 11 µM; in [7], 10.9 µM; in test [12], 12.9 µM. The IC50 came to 6.65 µM in test [17] and 8.13 µM in test [19]. Also, the Activity in test [2] was 10%; in test [11] it was 45% and 40% and 20%. Also, the inhibition result in [4], in test [14] and in [16] was “inactive” each time. For the same compound, the Ki is 0.105 µM in [8], 0.162 µM in test [10], more than 5 µM in test [13] and more than 5 µM in test [15]. Moreover, the result in [9] and in [18] was Active.

Turning to `OC(CCCN1CCC(O)(c2ccc(Cl)cc2)CC1)c1ccc(F)cc1` (centres undefined) [HYDROXYHALOPERIDOL], the IC50 in [7] is 177 µM; in test [12], 208 µM. In addition, the Ki turned out to be 0.00098 µM in test [8] and 1.1 µM in test [13].

Consider `O=C(O)CCCc1ccccc1`, for which the IC50 in test [7] worked out at 2320 µM; in test [12], 2270 µM. The Ki in test [8] and in test [10] was more than 10 µM in each case. In test [20], the inhibition turned out to be 60%.

For `O=C(CCCN1CCC(O)(c2ccc(Cl)cc2)CC1)c1ccc(F)cc1` [HALOPERIDOL], affinity in test [8] was put at a Ki of 0.016 µM.

The values above are taken from ChEMBL document CHEMBL1649346, “Antiproliferative activity of phenylbutyrate ester of haloperidol metabolite II [(±)-MRJF4] in prostate cancer cells” (Eur J Med Chem, 2011).
